Laboratory results taken from ChEMBL document CHEMBL5370639, “Structure-Based Lead Optimization of Enterovirus D68 2A Protease Inhibitors” (J Med Chem, 2023).

Tests used:
[1] = Cytotoxicity against human RD cells assessed as reduction in cell viability by neutral red staining based CPE assay; type: toxicity; settings: RD cells
Outline: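 Uninfected RD cells, grown overnight to ~90% confluency, treated with compound under otherwise the same handling as the antiviral assay. Viability by neutral red uptake (66 μg/mL, 2 h, absorbance 540 nm). CC50 from best-fit dose-response curve; mean ± SD of two independent experiments, three repeats each.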

[2] = Inhibition of Enterovirus D68 US/KY/14-18953 2A protease expressed in Escherichia coli BL21(DE3) using Dabcyl-KIRIVNT/GPGEGGE-Edans as substrate incubated for 2 hrs by FRET assay
enterovirus D68 = test: Antiviral activity against enterovirus D68 US/MO/14-18947 infected in human RD cells assessed as reduction in virus induced cytopathic effect by neutral red staining based CPE assay; type: functional, organism-based; settings: Enterovirus D, US/MO/14-18947, RD
Outline: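 RD cells seeded overnight to ~90% confluency, washed with PBS containing Mg/Ca, infected with virus in DMEM/2% FBS/30 mM MgCl2 for at least 1 h at 33 °C, then compound added. Cells stained with 66 μg/mL neutral red for 2 h; uptake read at 540 nm. EC50 from dose-response fit; mean ± SD of two independent experiments, three repeats each.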

Row | Structure (SMILES) | CC50 [1] | IC50 [2] | EC50 (enterovirus D68)
1 | CC(C)(C)[C@H](NC(=O)NC12CC3CC(CC(C3)C1)C2)C(=O)N1C[C@@H]2CCC[C@@H]2[C@H]1C(=O)N[C@@H](Cc1ccc(F)cc1)C(=O)C(=O)NC1CC1 | 21300 nM | 160 nM | 350 nM
2 | CC(C)(C)[C@H](NC(=O)CC12CC3CC(CC(C3)C1)C2)C(=O)N1C[C@@H]2CCC[C@@H]2[C@H]1C(=O)NC1(C(=O)C(=O)NC2CC2)CCCCC1 | > 150000 nM | 740 nM | 1010 nM
3 | CCC[C@H](NC(=O)[C@@H]1[C@H]2CCC[C@H]2CN1C(=O)[C@@H](NC(=O)CC1CCCCC1)C(C)(C)C)C(=O)C(=O)NC1CC1 | > 150000 nM | 90 nM | 380 nM
4 | CC(C)(C)[C@H](NC(=O)CC12CC3CC(CC(C3)C1)C2)C(=O)N1C[C@@H]2CCC[C@@H]2[C@H]1C(=O)N[C@@H](CC1CC1)C(=O)C(=O)NC1CC1 | 34900 nM | 140 nM | 230 nM
5 | CCC[C@H](NC(=O)[C@@H]1[C@H]2CCC[C@H]2CN1C(=O)[C@@H](NC(=O)Cc1ccccc1)C(C)(C)C)C(=O)C(=O)NC1CC1 | > 150000 nM | 250 nM | 1970 nM
6 | CCC[C@H](NC(=O)[C@H](CC1CCCCC1)NC(=O)[C@@H](NC(=O)CC12CC3CC(CC(C3)C1)C2)C(C)(C)C)C(=O)C(=O)NC1CC1 | 290 nM |  | > 290 nM
7 | CC(C)(C)[C@H](NC(=O)CC12CC3CC(CC(C3)C1)C2)C(=O)N1C[C@@H]2CCC[C@@H]2[C@H]1C(=O)N[C@@H](Cc1c[nH]c2ccccc12)C(=O)C(=O)NC1CC1 | > 150000 nM | 180 nM | 280 nM
8 | CCC[C@H](NC(=O)[C@@H]1[C@H]2CCC[C@H]2CN1C(=O)[C@@H](NC(=O)CC1C2CC3CC(C2)CC1C3)C(C)(C)C)C(=O)C(=O)NC1CC1 (some centres not stated) | > 150000 nM | 120 nM | 180 nM
9 | CCC[C@H](NC(=O)[C@@H]1[C@H]2CCC[C@H]2CN1C(=O)[C@@H](NC(=O)[C@@H](NC(=O)OCc1ccccc1)C1CCCCC1)C(C)(C)C)C(=O)C(=O)NC1CC1 | > 150000 nM | 360 nM | 830 nM
10 | CCC[C@H](NC(=O)[C@@H](NC(=O)[C@@H](NC(=O)CC12CC3CC(CC(C3)C1)C2)C(C)(C)C)C1CCCCC1)C(=O)C(=O)NC1CC1 | 1840 nM |  | > 1840 nM
11 | CC(C)(C)[C@H](NC(=O)CC12CC3CC(CC(C3)C1)C2)C(=O)N1C[C@@H]2CCC[C@@H]2[C@H]1C(=O)N[C@H](C(=O)C(=O)NC1CC1)c1ccc(F)cc1 | 24100 nM | 350 nM | 780 nM
12 | CC(C)C[C@H](NC(=O)[C@@H]1[C@H]2CCC[C@H]2CN1C(=O)[C@@H](NC(=O)CC12CC3CC(CC(C3)C1)C2)C(C)(C)C)C(=O)C(=O)NC1CC1 | 26300 nM | 260 nM | 260 nM
13 | CCC[C@H](NC(=O)[C@@H]1[C@H]2CCC[C@H]2CN1C(=O)[C@@H](NC(C)=O)C(C)(C)C)C(=O)C(=O)NC1CC1 | > 150000 nM | 940 nM | 4650 nM
14 | CCC[C@H](NC(=O)[C@@H]1[C@H]2CCC[C@H]2CN1C(=O)[C@@H](NC(=O)CC1CCCC1)C(C)(C)C)C(=O)C(=O)NC1CC1 | > 150000 nM | 100 nM | 700 nM
15 | CCC[C@H](NC(=O)[C@@H]1[C@H]2CCC[C@H]2CN1C(=O)[C@@H](NC(=O)NC12CC3CC(CC(C3)C1)C2)C(C)(C)C)C(=O)C(=O)NC1CC1 | 42200 nM | 160 nM | 700 nM
16 | CCC[C@H](NC(=O)[C@@H]1[C@H]2CCC[C@H]2CN1C(=O)[C@@H](NC(=O)CC1CCC(F)(F)CC1)C(C)(C)C)C(=O)C(=O)NC1CC1 | > 50000 nM | 140 nM | 750 nM
17 | CCC[C@H](NC(=O)[C@@H]1[C@H]2CCC[C@H]2CN1C(=O)[C@@H](NC(=O)NC(C)(C)C)C(C)(C)C)C(=O)C(=O)NC1CC1 |  | 1160 nM | 
